Hits are enriched below; roughly 2.3% of the tested compounds scored in any of these assays.
TRPC6 act – activators of mouse TRPC6 channel; B-score at 10 µM; AID 2550; 0.13% of 310,000 active; HEK293-TRPC6 membrane potential dye fluorescence; hits give high values; Q61143;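 active = B-score of the integrated fluorescence ratio above library mean plus 3 SD, and starting fluorescence ratio within library mean plus 5 SD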;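 note: higher score means more depolarization so channel activation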
TRPC4 block – inhibitors of mouse TRPC4 channel. B-score at 10 µM. Q9QUQ5. AID 2247. HEK293 TRPC4beta/mu-opioid, DAMGO-evoked Fluo4 calcium flux; hits give low values. 0.39% of 300,000 active;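 active = B-score over 3 SD under the library average, no early fluorescence shift, positive overall ratio signal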
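Material: HEK293 cells with stable TRPC4beta plus mu-opioid receptor expression / Probe or stimulus: DAMGO in two steps, submaximal then maximal / Compound: single concentration per test compound / Technique: kinetic Fluo4 fluorescence imaging of calcium influx / Read-out: per-well B score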
TRPC4 act – TRPC4 (mouse) channel activation | Q9QUQ5 | HEK293 TRPC4beta/mu-opioid, Fluo4 calcium fluorescence; hits give high values | B-score at 10 µM | 0.49% of 310,000 active | AID 2237;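 active = B-score above 5 SD of library B-scores, and initial fluorescence ratio not above library mean plus 5 SD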;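 note: positive B-score marks a calcium rise read as TRPC4 activation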
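Material: TRPC4beta and mu-opioid receptor HEK293 stable cells | Incubation: 45 min room-temperature Fluo4 loading, 110 s read | Detection: Kinetic Fluo4 calcium fluorescence | Measure: Integrated baseline-normalised fluorescence ratio, converted to per-well B score | Benchmarks: Low control buffer alone, high control maximal DAMGO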
TRPC4 PAM – allosteric potentiators of mouse TRPC4 channel | 0.42% of 310,000 active | B-score at 10 µM | HEK293 TRPC4beta/mu-opioid, DAMGO EC20, Fluo-4 Ca2+ flux; hits give high values;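 active = B-score of calcium response area above 5 SD of library B-scores, with initial fluorescence ratio within 5 SD of library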
TRPC6 inh – inhibitors of mouse TRPC6 channel; B-score at 10 µM; 1.1% of 310,000 active; HEK293-TRPC6, membrane potential dye, ACh-evoked depolarization; hits give low values; Q61143;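 active = B-score under library mean minus 3 SD, initial fluorescence not abnormally high, positive integrated signal ratio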;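 note: B-score derived from integrated fluorescence ratio over the kinetic read; more negative B-score means stronger inhibition of depolarization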
A number is an active result; n = inactive.

SMILES	TRPC6 act	TRPC4 block	TRPC4 act	TRPC4 PAM	TRPC6 inh
O=C(NCCS(=O)(=O)NC1CCCCC1)c1ccc2c(c1)OCO2	n	n	n	n	n
COc1cc(/C=C2\SC(=S)N(NC(=O)c3ccccc3OC)C2=O)ccc1O	n	n	n	n	n
Cc1cccc(N2CCN(C(=O)C3(S(=O)(=O)c4ccc(Cl)cc4)CC3)CC2)c1C	n	n	n	19	n
O=C(O[C@@H]1OC2COC(=O)c3cc(O)c(O)c(O)c3-c3c(cc(O)c(O)c3O)C(=O)O[C@@H]([C@H]1O)[C@@H]2O)c1cc(O)c(O)c(O)c1	n	n	n	n	n
CN(CC(=O)Nc1ccc(F)cc1)C(=O)CCc1ccccc1	n	n	n	n	n
COc1ccc(Sc2nc(-c3ccccc3)ncc2C(=O)O)cc1	n	-7	n	n	n
Cc1ccc(C(=O)Nc2ccc(N3CCN(S(C)(=O)=O)CC3)cc2)cc1C	n	n	n	n	n
NCCOc1ccccc1-c1ccccc1	n	n	n	n	n
O=C(CCn1nc(-c2ccc(Cl)cc2)c2ccccc2c1=O)NN1CCOCC1	n	n	n	n	n
CCN1CCN(c2ncnc3sc(C)c(-c4ccccc4)c23)CC1	n	n	86	n	n
CCN(CCO)Cc1csc2ccc(Br)cc12	n	n	n	18	n
COc1ccc(CNCCC(c2ccccc2)C2CCOC(C)(C)C2)cc1 (centres undefined)	n	n	60	n	n
CCn1cnc2cc(NCc3ccncc3)ccc21	n	n	n	n	n
Cc1cc(C)c(C)c(OCCCOc2cccc3cccnc23)c1	n	n	n	19	n
COc1ccc(OCC(=O)NNC(=O)c2cccc(S(=O)(=O)N(C)C)c2)cc1	n	n	n	n	n
CN1CCN(S(=O)(=O)c2cc(Cl)c(Cl)cc2Cl)CC1	n	n	51	n	n
O=C(NCCCN1CCN(CCCNC(=O)c2ccc3c(c2)OCO3)CC1)c1ccc2c(c1)OCO2	n	n	138	n	n
O=C1CN(C(=O)c2ccc(Br)o2)C(c2ccccc2)c2cc(Br)ccc2N1 (centres undefined)	n	n	n	13	n
Cc1onc(-c2c(Cl)cccc2Cl)c1C(=O)O/N=C(\C#N)c1c(Cl)cccc1Cl	n	n	n	n	n
Cc1ccc(/C=C/C(=O)NC2CCCCCCC2)o1	n	n	n	27	n
Cc1cc(Cl)c2oc(C(=O)N(C)Cc3cc(C)[nH]n3)c(C)c2c1	n	n	n	n	n
OCCN(CC#CC(O)(c1ccccc1)C1CCCCC1)CCO (centres undefined)	n	n	n	n	n
O=C(c1ccc(S(=O)(=O)N2CCCCC2)cc1)N(c1ccccn1)C1CCCCC1	n	n	n	n	n
CC1=CC(C)(C)N2C(=O)C3(SCC(=O)N3c3ccc(O)cc3)c3cc(C)cc1c32 (centres undefined)	n	n	n	10	n
CN1CCN(NC(=O)CN(C)S(=O)(=O)c2cc(Cl)ccc2Cl)CC1	n	n	84	n	n
SMILES	TRPC6 act	TRPC4 block	TRPC4 act	TRPC4 PAM	TRPC6 inh
COc1ccc(NC(=O)CSc2nc(C3CC3)nc3ccccc23)c(OC)c1	n	n	n	n	n
CCN(CC)Cc1ccccc1Sc1ccccc1	n	n	n	n	n
NCCCCCC(=O)N/N=C/c1coc2ccccc2c1=O	n	n	n	n	n
CCOC(=O)c1cn(Cc2ccccc2)c(C(=O)OC(C)(C)C)c1O	n	n	107	n	n
COc1ccc(NS(=O)(=O)c2cn(C)cn2)c(OC)c1	n	n	n	n	n
COc1cccc(CC2(CO)CCCN(Cc3ccc(-c4ccco4)cc3)C2)c1 (centres undefined)	n	n	n	n	n
Fc1ccc(CN2CCCCCCC2)cc1	n	n	n	n	n
O=C(CCNC(=O)c1ccco1)Nc1ccc(OC(F)F)cc1	n	n	n	n	n
CC12CC3CC(C)(C1)CC(C(=O)N1CCCC1)(C3)C2	n	-6	n	n	n
C/C(=N/NC(=O)c1ccc(Cn2cccn2)o1)c1cccc(NC(=O)c2ccncc2)c1	n	-6	62	n	n
CN(CCNC(=O)CCCOc1cc(=O)n(C)c2ccccc12)Cc1ccccc1	n	n	99	n	n
COc1cc(/C=C2\CCC/C(=C\c3ccc(O)c(OC)c3)C2=O)ccc1O	n	-6	n	n	n
CCSc1nnc([C@H](Cc2c[nH]c3ccccc23)NC(=O)OC(C)(C)C)o1	n	n	n	17	n
Brc1ccc(CN2C3=NCCCN3c3ccccc32)cc1	n	-7	n	n	n
O=C1Nc2cc(C(=O)N3CCN(c4ccccc4F)CC3)ccc2NC1CSCc1ccccc1F (centres undefined)	n	n	n	n	n
COc1ccc(-n2cc(CNCCc3ncc(C)[nH]3)c(-c3ccccc3Cl)n2)cc1	n	n	148	n	n
OCC1(CCc2ccccc2)CCN(Cc2cccn2-c2cccnc2)CC1	n	n	57	n	n
O=C(NNC(=S)NC(=O)c1sc2ccccc2c1Cl)c1ccc(Cl)cc1	n	n	n	56	n
O=C(NCCCN1CCN(CCCNC(=O)c2cccc(Cl)c2)CC1)c1cccc(Cl)c1	n	n	n	18	n
Cc1cc(Cl)c2oc(C(=O)N(C)Cc3nccn3C)c(C)c2c1	n	-7	n	n	n
O=C1CC(C(=O)N2CCN(c3ccccc3O)CC2)CN1Cc1ccccc1 (centres undefined)	n	n	n	n	n
O=C(COc1ccc(Cl)cc1Cl)Nc1ccc(CN2CCOCC2)cc1	n	n	n	n	n
O=C(CCNS(=O)(=O)c1ccccc1)Nc1ccccc1	n	n	n	n	n
CSCC[C@H](NC(=O)N1CCn2c1nc1ccccc12)C(=O)NCc1ccc(F)cc1	n	n	n	20	n
CCCc1nc2ccccc2n1CCOc1ccccc1	n	-6	n	n	n
SMILES	TRPC6 act	TRPC4 block	TRPC4 act	TRPC4 PAM	TRPC6 inh
CC(C)OCCCn1c(=N)c(C(N)=S)cc2c(=O)n3ccccc3nc21	n	n	n	n	-7.6
N#Cc1ccc(C(=O)Nc2nnc(-c3cccs3)o2)cc1	n	n	n	n	n
O=C(NC1CCCCC1)N1CCN(c2ccccc2)CC1	n	n	n	n	n
O=[N+]([O-])c1ccc(CN2CCCCCC2)cc1	n	n	n	n	n
O=S(=O)(NCC1(N2CCOCC2)CCCCC1)c1ccc(Cl)cc1C(F)(F)F	n	n	47	n	n
CCOC(=O)C1(CC2CCCCO2)CCN(S(=O)(=O)c2ccccc2)CC1 (centres undefined)	n	n	n	n	n
COc1cccc(C(=O)NCCCNC(=O)c2cccc(OC)c2)c1	n	n	n	n	n
CCN(CC)S(=O)(=O)c1ccc(-n2cnc3cc(C)c(C)cc32)nc1	n	n	n	n	n
C/C(=N\Nc1nc(Cl)c(Cl)cc1Cl)c1ccc(S(=O)(=O)NCc2ccco2)cc1	n	n	n	n	n

High-throughput results deposited in PubChem BioAssay by Johns Hopkins Ion Channel Center.
